In ChEMBL document CHEMBL1130202, “Biologically active heteroarotinoids exhibiting anticancer activity and decreased toxicity” (J Med Chem, 1997):
Calls of active or inactive are those of the source. The calls are words filed in the database; no cut-off is given here.

Experiments:
Mus musculus [1] = species: Mus musculus; experiment: Effect of compound on serum Alkaline phosphatase levels in mice at high dose on day 29; type: functional
How it was run: (§1)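 Male B6D2F1 mice dosed daily by oral gavage in corn oil at low, mid 1, mid 2 or high dose. Blood sampled on set days (8, 29, 36, 65) for clinical chemistry, serum alkaline phosphatase and triglycerides. Group mean ± SD reported as % relative to vehicle 1; significance p < 0.05 versus corn oil vehicle.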

Mus musculus [2] = species: Mus musculus; experiment: Approximate day to 10% weight loss in mice at low dose; type: functional
How it was run: (§2)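 Male B6D2F1 mice dosed daily by gavage in corn oil; body weights followed to termination (day 65, or day 25 for TTNPB 0.01/0.05 mg/kg/day groups) and compared with the matching vehicle group. Value is approximate day of onset of 10% body weight reduction versus vehicle.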

Mus musculus [3] = species: Mus musculus; experiment: Effect of compound on serum triglycerides levels in mice at mid dose 1 on day 29; type: functional
How it was run: (§3)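 Male B6D2F1 mice were gavaged daily with compound in corn oil at low, mid 1, mid 2 or high dose. Serum triglycerides and circulating white blood cells were measured on the stated day (8, 29, 36, 65). Values are group mean ± SD expressed as % relative to corn-oil vehicle, with significance at p ≤ 0.05.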

Mus musculus [4] = species: Mus musculus; experiment: Approximate day to 10% weight loss in mice at high dose; type: functional; how it was run: as §2
Mus musculus [5] = species: Mus musculus; experiment: Effect of compound on right testicle to body weight ratios in mice at mid dose 1 on day 65; type: functional
How it was run: (§4)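 Male B6D2F1 mice dosed daily by gavage with compound in corn oil; vehicle 1 (corn oil) controls run to termination on day 65. Low, mid 1, mid 2 and high dose groups, with dosage increases partway through the study. Organ-to-body weight ratios (×1000) taken at necropsy on day 65, reported as mean ± SD for 4 to 8 animals and as % difference from vehicle.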

Mus musculus [6] = species: Mus musculus; experiment: Total dose of 10% weight loss in mice at mid dose 2; type: functional
Mus musculus [7] = species: Mus musculus; experiment: Compound total dose to termination (day 25/65) in mid dose 1; type: functional
How it was run: (§5)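 Male B6D2F1 mice given daily oral gavage in corn oil; dosages increased during the study (day 30 or day 51 depending on compound). Cumulative dose in mg/kg administered up to termination (day 65, or day 25 for TTNPB 0.01/0.05 mg/kg/day groups).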

Mus musculus [8] = species: Mus musculus; experiment: Effect of compound on adrenal to body weight ratios in mice at mid dose 2 on day 65; type: functional; how it was run: as §4
Mus musculus [9] = species: Mus musculus; experiment: Total dose of 10% weight loss in mice at low dose; type: functional
Mus musculus [10] = species: Mus musculus; experiment: Effect of compound on thymus to body weight ratios in mice at mid dose 2 on day 65; type: functional
How it was run: (§6)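 Male B6D2F1 mice were dosed daily by gavage in corn oil, with TTNPB given at 0.1–0.8 or 0.01/0.05 mg/kg/day. Thymus-to-body weight ratio (×1000) was taken at necropsy on day 65 against vehicle 1, or on day 25 for the 0.01/0.05 groups against vehicle 2. Mean ± SD of 4–8 animals, reported as % difference from vehicle.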

Mus musculus [11] = species: Mus musculus; experiment: Effect of compound on adrenal to body weight ratios in mice at mid dose 1 on day 65; type: functional; how it was run: as §4
Mus musculus [12] = species: Mus musculus; experiment: Effect of compound on thymus to body weight ratios in mice at mid dose 1 on day 65; type: functional; how it was run: as §6
Mus musculus [13] = species: Mus musculus; experiment: Compound total dose to termination (day 25/65) in mid dose 2; type: functional; how it was run: as §5
Mus musculus [14] = species: Mus musculus; experiment: Approximate day to 10% weight loss in mice at mid dose 1; type: functional; how it was run: as §2
Mus musculus [15] = species: Mus musculus; experiment: Effect of compound on serum Alkaline phosphatase levels in mice at high dose on day 36; type: functional; how it was run: as §1
Mus musculus [16] = species: Mus musculus; experiment: Compound total dose to termination (day 25/65) in high dose; type: functional; how it was run: as §5
Mus musculus [17] = species: Mus musculus; experiment: Effect of compound on Spleen to body weight ratios in mice at mid dose 1 on day 65; type: functional; how it was run: as §4
CC-B = experiment: Relative transcriptional activation activity relative to t-RA; type: functional, Homo sapiens
How it was run: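 CC-B reporter cells (CC-1 cervical line carrying a CAT gene under a RARE with a tk promoter) were seeded at 4×10^5 cells/well in MEM with nonessential amino acids, pyruvate and 10% FBS, the serum lots having negligible t-RA by HPLC. Triplicate cultures were screened at 10^-6 M with 0.1% DMSO final. After 48 h, CAT activity ([3H]acetyl-CoA) per mg protein was taken as treated/control and expressed relative to t-RA. Average of three experiments.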

Mus musculus [18] = species: Mus musculus; experiment: Enlarged spleen in Gross pathological observations in mice with hypervitaminosis A at high dose with gross observations/total number of mice in group; 0/16; type: functional, organism-based
Mus musculus [19] = species: Mus musculus; experiment: Average number of fractures per mouse at high dose
Mus musculus [20] = species: Mus musculus; experiment: Fracture incidence in mouse at low dose; 0/8
Mus musculus [21] = species: Mus musculus; experiment: Effect of compound on adrenal to body weight ratios in mice at low dose on day 65; type: functional; how it was run: as §4
Mus musculus [22] = species: Mus musculus; experiment: Approximate day to 10% weight loss in mice at mid dose 2; type: functional; how it was run: as §2
Mus musculus [23] = species: Mus musculus; experiment: Effect of compound on right testicle to body weight ratios in mice at mid dose 2 on day 65; type: functional; how it was run: as §4
Mus musculus [24] = species: Mus musculus; experiment: Calculated 30-day maximally tolerated dose based on 10% weight loss in mice at low dose; type: functional
Mus musculus [25] = species: Mus musculus; experiment: Total dose of 10% weight loss in mice at high dose; type: functional
Mus musculus [26] = species: Mus musculus; experiment: Effect of compound on serum triglycerides levels in mice at mid dose 2 on day 29; type: functional; how it was run: as §3
Mus musculus [27] = species: Mus musculus; experiment: Average number of fractures per mouse at low dose
Mus musculus [28] = species: Mus musculus; experiment: Effect of compound on right testicle to body weight ratios in mice at low dose on day 65; type: functional; how it was run: as §4
Mus musculus [29] = species: Mus musculus; experiment: Total dose of 10% weight loss in mice at mid dose 1; type: functional
Mus musculus [30] = species: Mus musculus; experiment: Effect of compound on thymus to body weight ratios in mice at low dose on day 65; type: functional; how it was run: as §6
Mus musculus [31] = species: Mus musculus; experiment: Effect of compound on serum triglycerides levels in mice at high dose on day 29; type: functional; how it was run: as §1
Mus musculus [32] = species: Mus musculus; experiment: Effect of compound on Spleen to body weight ratios in mice at mid dose 2 on day 65; type: functional; how it was run: as §4
Mus musculus [33] = species: Mus musculus; experiment: Effect of compound on serum Alkaline phosphatase levels in mice at low dose on day 65; type: functional; how it was run: as §1
Mus musculus [34] = species: Mus musculus; experiment: Effect of compound on serum Alkaline phosphatase levels in mice at mid dose 2 on day 65; type: functional; how it was run: as §1
Mus musculus [35] = species: Mus musculus; experiment: Calculated 30-day maximally tolerated dose based on 10% weight loss in mice at mid dose 2; type: functional
Mus musculus [36] = species: Mus musculus; experiment: Calculated 30-day maximally tolerated dose based on 10% weight loss in mice at high dose; type: functional
Mus musculus [37] = species: Mus musculus; experiment: Calculated 30-day maximally tolerated dose based on 10% weight loss in mice at mid dose 1; type: functional
Mus musculus [38] = species: Mus musculus; experiment: Average number of fractures per mouse at mid dose 2
Mus musculus [39] = species: Mus musculus; experiment: Effect of compound on serum triglycerides levels in mice at mid dose 1 on day 8; type: functional; how it was run: as §3
Mus musculus [40] = species: Mus musculus; experiment: Skin scaling in mice at mid dose 2 with Hypervitaminosis; 0/16; type: functional, organism-based
How it was run: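 Male B6D2F1 mice were dosed daily by gavage in corn oil and observed for skin scaling of the ears, mouth, nose, eyelids, feet, tail or ventral body. Results are given as affected animals over animals in the group, with the day of first observation.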

`CC(/C=C/C=C(\C)c1ccc2c(c1)C(C)(C)CCS2)=C\C(=O)O` was tested, and the Activity (Mus musculus [1]) was 94.6, the Activity (Mus musculus [2]) was >65 and the Activity (Mus musculus [3]) was 174.1. The Activity (Mus musculus [4]) was 54, the Activity (Mus musculus [5]) was 3.1 and the Dose (Mus musculus [6]) was >828.4 mg/kg. For the same molecule, the Total dose (Mus musculus [7]) was 414.2 mg/kg, the Activity (Mus musculus [8]) was 0.3 and the Dose (Mus musculus [9]) was >207.1 mg/kg. The Activity (Mus musculus [10]) was 1.6, the Activity (Mus musculus [11]) was 0.3 and the Activity (Mus musculus [12]) was 1.5. The Total dose (Mus musculus [13]) was 828.4 mg/kg, the Activity (Mus musculus [14]) was >65 and the Activity (Mus musculus [15]) was 84.6. It also gave a Total dose (Mus musculus [16]) of 3106.5 mg/kg, an Activity (Mus musculus [17]) of 2 and a Relative activity (CC-B) of 52. For the same molecule, the Activity (Mus musculus [18]) was “inactive”, the Activity (Mus musculus [19]) was 0.3 and the Activity (Mus musculus [20]) was “inactive”. The Activity (Mus musculus [21]) was 0.3, the Activity (Mus musculus [22]) was >65 and the Activity (Mus musculus [23]) was 2.8. The Max tolerated dose (Mus musculus [24]) was >6.9 mg/kg, the Dose (Mus musculus [25]) was 1016.8 mg/kg and the Activity (Mus musculus [26]) was 153.4. For the same molecule, the Activity (Mus musculus [27]) was 0, the Activity (Mus musculus [28]) was 2.6 and the Dose (Mus musculus [29]) was >414.2 mg/kg. For the same molecule, the Activity (Mus musculus [30]) was 1.7, the Activity (Mus musculus [31]) was 164.2 and the Activity (Mus musculus [32]) was 2.2. The Activity (Mus musculus [33]) was 127.5, the Activity (Mus musculus [34]) was 137 and the Max tolerated dose (Mus musculus [35]) was >27.6 mg/kg. For the same molecule, the Max tolerated dose (Mus musculus [36]) was 33.9 mg/kg, the Max tolerated dose (Mus musculus [37]) was >13.8 mg/kg and the Activity (Mus musculus [38]) was 0. For the same molecule, the Activity (Mus musculus [39]) was 97.6 and the Activity (Mus musculus [40]) was “inactive”.
